pIC50: −log10 of the molar value.
Assays:
[1] = biological target: NAD(P)H dehydrogenase [quinone] 1 (Mus musculus) (UniProt Q64669); assay: Induction of QR1 activity in mouse Hepa-1c1c7 cells assessed as induction ratio at 50 uM after 48 hrs by MTT assay relative to control; format: cell-based
Summary of the method: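 QR1 induction is reported as the induction ratio, meaning activity relative to control, measured at a test concentration of 50 μM.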

[2] = biological target: T1, Aromatase (Homo sapiens, UniProt P11511); assay: Inhibition of CYP19A1 (unknown origin) at 50 uM preincubated with NADPH followed by DBF substrate addition after 30 mins by fluorescence based assay relative to control
T1 sequence (P11511 whole entry): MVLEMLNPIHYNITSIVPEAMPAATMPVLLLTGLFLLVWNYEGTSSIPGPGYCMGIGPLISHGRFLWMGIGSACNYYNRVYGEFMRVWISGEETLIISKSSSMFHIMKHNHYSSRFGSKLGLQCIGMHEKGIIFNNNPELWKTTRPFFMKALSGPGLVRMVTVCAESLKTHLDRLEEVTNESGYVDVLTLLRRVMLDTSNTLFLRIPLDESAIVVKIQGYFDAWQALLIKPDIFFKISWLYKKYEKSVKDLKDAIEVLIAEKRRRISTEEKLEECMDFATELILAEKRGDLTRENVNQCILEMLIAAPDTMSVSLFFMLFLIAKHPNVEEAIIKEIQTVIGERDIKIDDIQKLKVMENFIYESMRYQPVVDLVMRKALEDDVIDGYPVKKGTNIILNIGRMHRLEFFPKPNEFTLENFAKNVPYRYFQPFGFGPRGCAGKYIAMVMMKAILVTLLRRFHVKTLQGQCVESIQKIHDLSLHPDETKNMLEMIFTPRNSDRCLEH
Summary of the method: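 Aromatase inhibition was screened at 50 μM test concentration. Activity is expressed as percent inhibition relative to vehicle-treated controls.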

[3] = biological target: NAD(P)H dehydrogenase [quinone] 1 (Mus musculus) (UniProt Q64669); assay: Induction of QR1 activity in mouse Hepa-1c1c7 cells assessed as drug concentration required to double enzyme activity after 48 hrs by MTT assay; format: cell-based
Summary of the method: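 CD is the concentration that doubles QR1 activity. It was determined only for compounds whose induction ratio at 50 μM exceeded 2.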

[4] = biological target: T1, Aromatase; assay: Inhibition of CYP19A1 (unknown origin) preincubated with NADPH followed by DBF substrate addition after 30 mins by fluorescence based assay

Sequence of NAD(P)H dehydrogenase [quinone] 1 (Mus musculus) (Q64669 whole entry): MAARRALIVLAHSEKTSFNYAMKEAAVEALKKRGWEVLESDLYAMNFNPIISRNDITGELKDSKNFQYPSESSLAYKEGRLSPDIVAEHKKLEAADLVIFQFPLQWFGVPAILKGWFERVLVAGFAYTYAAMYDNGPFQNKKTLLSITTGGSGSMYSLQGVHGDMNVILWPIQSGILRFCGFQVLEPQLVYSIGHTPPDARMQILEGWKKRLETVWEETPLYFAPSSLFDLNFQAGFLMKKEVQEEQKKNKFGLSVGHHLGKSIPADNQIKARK

| SMILES | Ratio [1] | inhibition at 50 µM [2] | CD [3] | pIC50 [4] |
| --- | --- | --- | --- | --- |
| CCCCCc1ccc(-c2cc3ccccc3[nH]2)cc1 | 0.78 | 0% | – | – |
| Cn1c(-c2ccc(Cl)c(Cl)c2)cc2cc(N)ccc21 | 2.14 | 42% | 46.7 µM | – |
| CO/N=C/c1c(-c2ccccc2)[nH]c2ccccc12 | 1.3 | 24.7% | – | – |
| c1ccc2[nH]c(-c3ccsc3)cc2c1 | 0.67 | 22% | – | – |
| Nc1ccc2[nH]c(-c3ccc(Cl)c(Cl)c3)cc2c1 | 4.9 | 21.4% | 10.3 µM | – |
| c1ccc(Cn2c(-c3ccccc3)cc3ccccc32)cc1 | 0.37 | 0% | – | – |
| Clc1ccccc1-c1cc2ccccc2[nH]1 | 1.4 | 21.5% | – | – |
| Cn1c(-c2ccccc2)cc2ccccc21 | 0.5 | 0% | – | – |
| c1ccc(C2Cc3ccccc3N2)cc1 (stereo not drawn) | 1.8 | 49% | – | – |
| Cc1ccccc1-c1cc2ccccc2[nH]1 | 0.54 | 27.1% | – | – |
| O/N=C/c1c(-c2ccccc2)[nH]c2ccccc12 | 3.1 | 40.4% | 11.7 µM | – |
| CC(C)(C)OC(=O)n1c(-c2ccccc2)cc2ccccc21 | 1 | 11.9% | – | – |
| c1ccc(-c2nc3ccccc3[nH]2)cc1 | – | 7.64% | – | – |
| COc1cc(OC)cc(-c2cc3ccccc3[nH]2)c1 | 3.75 | 9.18% | 1.12 µM | – |
| Cn1c(-c2ccc(Cl)c(Cl)c2)cc2ccccc21 | 4.4 | 20% | 2.1 µM | – |
| FC(F)(F)Oc1ccc(-c2cc3ccccc3[nH]2)cc1 | 2.48 | 1.86% | 29.1 µM | – |
| C(=N\OCc1ccccc1)/c1c(-c2ccccc2)[nH]c2ccccc12 | 0.5 | 23.2% | – | – |
| COCn1c(-c2ccccc2)cc2ccccc21 | 1.9 | 20.2% | – | – |
| Fc1cc(F)cc(-c2cc3ccccc3[nH]2)c1 | 0.58 | 11% | – | – |
| Nc1ccccc1C#Cc1cc(F)cc(F)c1 | 1.48 | 9.27% | – | – |
| COc1ccc2ccc(-c3cc4ccccc4[nH]3)cc2c1 | 0.74 | 0.07% | – | – |
| C#CCn1c(-c2ccccc2)cc2ccccc21 | 0.87 | 26.3% | – | – |
| Cn1c(-c2ccc(Cl)c(Cl)c2)cc2cc([N+](=O)[O-])ccc21 | 1.56 | 34% | – | – |

The next lines start with the values.

| Ratio [1] | inhibition at 50 µM [2] | CD [3] | pIC50 [4] | SMILES |
| --- | --- | --- | --- | --- |
| 0.72 | 41.4% | – | – | Nc1ccc2[nH]c(-c3ccccc3)cc2c1 |
| 2.8 | 4.8% | 5.1 µM | – | Brc1ccc(-c2cc3ccccc3[nH]2)cc1 |
| 2.73 | 21.8% | 17.8 µM | – | Fc1ccc(-c2cc3ccccc3[nH]2)cc1 |
| 5.2 | 24.1% | 2.17 µM | – | Clc1cccc(-c2cc3ccccc3[nH]2)c1 |
| 4.25 | 13.6% | 6.8 µM | – | Clc1ccc2cc(-c3ccccc3)[nH]c2c1 |
| 1.06 | 82.3% | – | 5.48 | N#Cc1ccc2[nH]c(-c3ccccc3)cc2c1 |
| 3.92 | 77.7% | 5.76 µM | 5.05 | O=[N+]([O-])c1ccc2[nH]c(-c3ccccc3)cc2c1 |
| – | 15.8% | 2.75 µM | – | Clc1ccc(-c2cc3ccccc3[nH]2)cc1 |
| 5.5 | 58.1% | 6.76 µM | 4.40 | Brc1ccc2[nH]c(-c3ccccc3)cc2c1 |
| – | 27.8% | – | – | c1ccc(-c2cc3ccccc3[nH]2)cc1 [2-PHENYL-1H-INDOLE] |
| 1.07 | 7.59% | – | – | O=[N+]([O-])c1ccc2[nH]c(-c3ccc(Cl)c(Cl)c3)cc2c1 |
| 0.56 | 46.2% | – | – | Nc1ccc(-c2cc3ccccc3[nH]2)cc1 |
| 1.21 | 0% | – | – | CN(C)c1ccc(-c2cc3ccccc3[nH]2)cc1 |
| 5.2 | 9.33% | 6.4 µM | – | Cc1ccc(-c2cc3ccccc3[nH]2)cc1 |
| 2.7 | 26.7% | 18.4 µM | – | Nc1cccc(-c2cc3ccccc3[nH]2)c1 |
| 0.57 | 22.6% | – | – | Clc1ccc(-c2cc3ccccc3[nH]2)cc1Cl |
| 2.1 | 93.7% | 31.2 µM | 4.94 | N#Cc1ccc2[nH]c(-c3cccnc3)cc2c1 |
| 1.3 | 48.4% | – | – | COc1cccc(-c2cc3ccccc3[nH]2)c1 |
| 1.14 | 81.5% | – | 5.52 | c1cncc(-c2cc3ccccc3[nH]2)c1 |
| 1.7 | 27.9% | – | – | O=[N+]([O-])c1ccc2[nH]c(-c3cccnc3)cc2c1 |
| 1.56 | 0% | – | – | COc1ccc(-c2cc3ccccc3[nH]2)cc1 |
| 0.89 | 77% | – | 5.41 | Cn1c(-c2ccccc2)cc2cc([N+](=O)[O-])ccc21 |
| 1 | 32.4% | – | – | Cc1ccc2cc(-c3ccccc3)[nH]c2c1 |
| 0.78 | 71.5% | – | 5.16 | Cc1ccccc1-c1cc2cc([N+](=O)[O-])ccc2[nH]1 |
| 5.1 | 70.5% | 5.5 µM | 4.64 | Clc1ccc2[nH]c(-c3ccccc3)cc2c1 |

— ChEMBL document CHEMBL4184169, “Structure-activity relationships and docking studies of synthetic 2-arylindole derivatives determined with aromatase and quinone reductase 1” (Bioorg Med Chem Lett, 2017)
